Measured values as given in ChEMBL document CHEMBL2177035, “Design and synthesis of dual modulators of soluble epoxide hydrolase and peroxisome proliferator-activated receptors” (J Med Chem, 2012).
Activity calls are given as the source filed them. The rule behind the calls is not given here.

Key:
[1] = biological target: T1, Peroxisome proliferator-activated receptor delta (Homo sapiens) (UniProt Q03181); assay: Transactivation of GAL4-fused human PPARdelta ligand binding domain transfected in african green monkey COS7 cells at 10 uM by luciferase reporter gene assay relative to L-165041; format: cell-based; conditions: COS-7
T1 sequence (whole entry): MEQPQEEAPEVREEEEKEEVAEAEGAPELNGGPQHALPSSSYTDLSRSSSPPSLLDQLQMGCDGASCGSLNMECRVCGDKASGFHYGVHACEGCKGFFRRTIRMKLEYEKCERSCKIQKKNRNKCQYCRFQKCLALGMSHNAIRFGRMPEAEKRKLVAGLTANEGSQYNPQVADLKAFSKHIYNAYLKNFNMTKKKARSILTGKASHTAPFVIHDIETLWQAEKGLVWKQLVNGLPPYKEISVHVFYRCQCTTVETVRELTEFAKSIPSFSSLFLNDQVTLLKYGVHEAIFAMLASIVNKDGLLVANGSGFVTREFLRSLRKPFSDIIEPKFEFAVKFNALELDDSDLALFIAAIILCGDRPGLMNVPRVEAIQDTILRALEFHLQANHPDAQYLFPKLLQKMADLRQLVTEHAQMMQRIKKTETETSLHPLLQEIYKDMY
Summary of the method: (§1)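 COS7 cells in DMEM/10% FCS at 37 °C, 5% CO2, plated 30000/well the day before. Lipofectamine LTX co-transfection of pFR-Luc, pRL-SV40 and Gal4–hPPAR-LBD (pFA-CMV) of the given subtype. After 5 h, switched to phenol red-free DMEM/10% FCS with 0.1% DMSO and compound; overnight incubation. Dual-Glo firefly/renilla luminescence, normalized to DMSO. Maximum effect compared with 1 μM reference agonist (GW7647 for α, L165,041 for δ). Triplicate wells, ≥3 independent runs.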

[2] = biological target: T2, Bifunctional epoxide hydrolase 2 (Homo sapiens, UniProt P34913); assay: Inhibition of recombinant soluble epoxide hydrolase using PHOME as substrate after 10 mins by fluorescence assay
T2 sequence (P34913 whole entry): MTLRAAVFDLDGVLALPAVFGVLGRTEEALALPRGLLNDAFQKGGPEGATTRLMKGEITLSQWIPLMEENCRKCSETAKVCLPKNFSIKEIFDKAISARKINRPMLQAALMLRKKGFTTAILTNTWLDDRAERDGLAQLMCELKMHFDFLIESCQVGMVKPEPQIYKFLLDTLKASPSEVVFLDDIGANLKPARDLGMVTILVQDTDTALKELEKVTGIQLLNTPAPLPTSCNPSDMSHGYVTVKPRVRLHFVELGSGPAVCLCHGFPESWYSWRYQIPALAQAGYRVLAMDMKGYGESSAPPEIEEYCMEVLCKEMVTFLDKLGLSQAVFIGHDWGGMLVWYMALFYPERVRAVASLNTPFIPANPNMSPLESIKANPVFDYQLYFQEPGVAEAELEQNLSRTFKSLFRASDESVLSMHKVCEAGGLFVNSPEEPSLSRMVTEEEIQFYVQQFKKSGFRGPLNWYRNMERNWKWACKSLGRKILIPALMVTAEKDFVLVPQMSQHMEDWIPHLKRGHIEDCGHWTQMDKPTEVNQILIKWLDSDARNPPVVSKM

[3] = biological target: T3, Peroxisome proliferator-activated receptor alpha (Homo sapiens) (UniProt Q07869); assay: Transactivation of GAL4-fused human PPARalpha ligand binding domain transfected in african green monkey COS7 cells at 10 uM by luciferase reporter gene assay relative to GW7647; format: cell-based; conditions: COS-7; summary of the method: as §1
T3 sequence (whole entry): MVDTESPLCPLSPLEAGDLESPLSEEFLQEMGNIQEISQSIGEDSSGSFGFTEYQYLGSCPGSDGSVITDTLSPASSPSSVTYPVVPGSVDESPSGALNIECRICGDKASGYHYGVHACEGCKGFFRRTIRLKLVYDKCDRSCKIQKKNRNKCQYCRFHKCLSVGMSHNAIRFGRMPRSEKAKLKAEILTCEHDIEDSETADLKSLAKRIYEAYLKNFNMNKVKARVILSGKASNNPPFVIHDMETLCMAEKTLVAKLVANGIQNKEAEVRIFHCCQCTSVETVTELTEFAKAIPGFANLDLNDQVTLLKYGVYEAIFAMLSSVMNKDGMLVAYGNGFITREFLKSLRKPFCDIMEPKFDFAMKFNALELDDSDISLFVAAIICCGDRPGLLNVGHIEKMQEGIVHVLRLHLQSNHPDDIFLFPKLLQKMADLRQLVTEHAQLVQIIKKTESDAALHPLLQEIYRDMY

[4] = biological target: T1, Peroxisome proliferator-activated receptor delta (Homo sapiens); assay: Transactivation of GAL4-fused human PPARdelta ligand binding domain transfected in african green monkey COS7 cells by luciferase reporter gene assay; format: cell-based; conditions: COS-7
Summary of the method: (§2)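 Gal4–hPPAR-LBD (α or δ) transient co-transfection with pFR-Luc and pRL-SV40 into COS7 cells seeded 30000/well. Compounds given in phenol red-free DMEM/10% FCS with 0.1% DMSO from 5 h post-transfection, overnight. Firefly over renilla luminescence, divided by DMSO control. EC50 and SD from means of ≥3 determinations by four-parameter logistic fit; triplicate wells, ≥3 independent experiments.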

[5] = biological target: T3, Peroxisome proliferator-activated receptor alpha (Homo sapiens); assay: Transactivation of GAL4-fused human PPARalpha ligand binding domain transfected in african green monkey COS7 cells by luciferase reporter gene assay; format: cell-based; conditions: COS-7; summary of the method: as §2

Structure (SMILES) | Activity [1] | IC50 [2] | Activity [3] | Activity [4] | %max [5] | Activity [5]
CCOC(=O)c1cccn1Cc1ccc(CNC(=O)NC23C[C@H]4C[C@@H](C2)C[C@@H](C3)C4)cc1 | inactive | 87 nM | inactive | – | – | –
O=C(NCc1cccc(Cn2cccc2C(=O)O)c1)NC12C[C@H]3C[C@@H](C1)C[C@@H](C2)C3 | inactive | 304 nM | inactive | – | – | –
CCOC(=O)c1cccn1Cc1ccc(CNC(=O)Nc2ccc(OC(F)(F)F)cc2)cc1 | inactive | 611 nM | inactive | – | – | –
O=C(NCc1ccccc1Cn1cccc1C(=O)O)Nc1ccc(OC(F)(F)F)cc1 | inactive | – | 38% | inactive | 55% | –
O=C(NCc1ccc(Cn2cccc2C(=O)O)cc1)NC12C[C@H]3C[C@@H](C1)C[C@@H](C2)C3 | inactive | 73 nM | inactive | – | – | –
O=C(NCc1ccc(Cn2cccc2C(=O)O)cc1)Nc1ccc(OC(F)(F)F)cc1 | inactive | 258 nM | 67% | inactive | 90% | –
O=C(NCc1cccc(Cn2cccc2C(=O)O)c1)Nc1ccc(OC(F)(F)F)cc1 | – | 943 nM | 58% | – | 97% | –
CCOC(=O)c1cccn1Cc1cccc(CNC(=O)NC23C[C@H]4C[C@@H](C2)C[C@@H](C3)C4)c1 | inactive | 46 nM | inactive | – | – | –
CCOC(=O)c1cccn1Cc1ccc(CNC(=O)NC2CCCCC2)cc1 | inactive | 23 nM | inactive | – | – | –
O=C(NCc1cccc(Cn2cccc2C(=O)O)c1)NC1CCCCC1 | inactive | 1920 nM | inactive | – | – | –
CCOC(=O)c1cccn1Cc1ccccc1CNC(=O)NC12C[C@H]3C[C@@H](C1)C[C@@H](C2)C3 | inactive | 43 nM | inactive | – | – | –
O=C(NCc1ccccc1Cn1cccc1C(=O)O)NC1CCCCC1 | inactive | 747 nM | inactive | – | – | –
O=C(NCc1ccccc1Cn1cccc1C(=O)O)NC12C[C@H]3C[C@@H](C1)C[C@@H](C2)C3 | inactive | – | inactive | inactive | – | inactive
CCOC(=O)c1cccn1Cc1ccccc1CNC(=O)Nc1ccc(OC(F)(F)F)cc1 | inactive | 2010 nM | inactive | – | – | –
CCOC(=O)c1cccn1Cc1cccc(CNC(=O)Nc2ccc(OC(F)(F)F)cc2)c1 | inactive | – | inactive | – | – | –
CCOC(=O)c1cccn1Cc1cccc(CNC(=O)NC2CCCCC2)c1 | inactive | 27 nM | inactive | – | – | –
CCOC(=O)c1cccn1Cc1ccccc1CNC(=O)NC1CCCCC1 | inactive | 39 nM | inactive | – | – | –
O=C(NCc1ccc(Cn2cccc2C(=O)O)cc1)NC1CCCCC1 | inactive | 252 nM | inactive | – | – | –
